MIC and Activity data for 26 molecules are collected here from ChEMBL document CHEMBL1145391, “C-3 alkyl/arylalkyl-2,3-dideoxy hex-2-enopyranosides as antitubercular agents: synthesis, biological evaluation, and QSAR study” (J Med Chem, 2007).

Data set [1] has as its system Mycobacterium tuberculosis. Kind of data set: Antitubercular activity against Mycobacterium tuberculosis H37Rv by agar dilution assay. It counts as functional. Summed up:
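Compounds 2-fold serially diluted into 7H10 agar tubes. H37Rv inoculum taken from fresh Lowenstein-Jensen slants, adjusted to 1 mg/mL wet weight in 0.05% Tween 80 saline, then diluted 10^-2 (about 10⁷ cfu/mL) and spotted onto the agar. Incubated at 37 °C; final read at 30 days. MIC is the lowest concentration giving complete growth inhibition per spot. Ofloxacin was the standard.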

The subject of data set [2] is J774.A1. The experiment in a line: Cytotoxicity against mouse […] cells at 25 ug/mL. It counts as cell-based.
Data set [3] concerns J774.A1. Kind of data set: Cytotoxicity against mouse […] cells at 12.5 ug/mL. The class given is cell-based.
In data set [4] the test system is Vero. The experiment in a line: Cytotoxicity against Vero cells at 25 ug/mL after 72 hrs by MTT assay. Conditions: chlorocebus sabaeus. The class given is cell-based. Summed up:
(§1)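 VERO cells (from ATCC, maintained in-house) were seeded and grown at 37 °C in 5% CO₂/95% air. They were then exposed to the compound at 25, 50 and 100 µg/mL for 72 h.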
On the technique in general: Tetrazolium assays rely on reduction of a dye to a coloured formazan, in cell work by metabolically active cells.

Data set [5] has as its system J774.A1. The experiment in a line: Cytotoxicity against mouse […] cells at 50 ug/mL. It counts as cell-based.
The test system of data set [6] is Mycobacterium tuberculosis. Kind of data set: Antitubercular activity against Mycobacterium tuberculosis H37Rv at 50 ug/mL by agar dilution assay. The class given is functional, organism-based.
For data set [7], the system named is Vero. The experiment in a line: Cytotoxicity against Vero cells at 100 ug/mL after 72 hrs by MTT assay. It counts as cell-based. Conditions: chlorocebus sabaeus. Summed up: as §1

Structures are written as SMILES. In brackets after ≈: the same amount, converted by molar mass. Activity calls are given as the source filed them. The calls are words filed in the database; no cut-off is given here.

What is called MIC is the least concentration at which growth counts as inhibited. Higher therefore signals a need for much substance.

In the case of `CC(C)O[C@@H]1C=C([C@H](O)c2cccc([N+](=O)[O-])c2)[C@H](O)[C@@H](COC(=O)C(C)(C)C)O1`, the MIC in data set [1] was determined as 25 µg/mL (≈ 59 µM).

For `CCC[C@@H](O)C1=C[C@@H](OC(C)C)O[C@H](COC(=O)C(C)(C)C)C1=O`, in data set [1], it took 25 µg/mL (≈ 73 µM) to inhibit growth (MIC).

As for `CC(C)O[C@@H]1C=C([C@H](O)c2ccccc2[N+](=O)[O-])[C@H](O)[C@@H](COC(=O)C(C)(C)C)O1`, the MIC in data set [1] amounted to 25 µg/mL (≈ 59 µM).

Consider `CCCCCCCCC[C@@H](O)C1=C[C@@H](OC(C)C)O[C@H](COC(=O)C(C)(C)C)[C@H]1O`, for which the MIC in data set [1] was found to be 1.56 µg/mL (≈ 3.64 µM). Moreover, the Activity result is reported as “Non-toxic” in the data set with J774.A1 [2], “Non-toxic” with J774.A1 [3], “Toxic” in the data set with Vero [4] and “Non-toxic” with J774.A1 [5].

On to `CC(C)O[C@@H]1C=C([C@H](O)c2ccc([N+](=O)[O-])cc2)C(=O)[C@@H](COC(=O)c2ccc([N+](=O)[O-])cc2)O1`, for which the minimal inhibitory concentration (MIC) in data set [1] was 25 µg/mL (≈ 51.4 µM).

With `CC(C)O[C@@H]1C=C([C@H](O)c2ccc(F)cc2)C(=O)[C@@H](COC(=O)c2ccc([N+](=O)[O-])cc2)O1`, the lowest concentration to inhibit growth in data set [1] (MIC) was 25 µg/mL (≈ 54.4 µM).

In the case of `CC(C)O[C@@H]1C=C([C@H](O)c2ccc(C(F)(F)F)cc2)C(=O)[C@@H](COC(=O)c2ccc([N+](=O)[O-])cc2)O1`, the MIC in data set [1] stood at 25 µg/mL (≈ 49.1 µM).

As for `CCCCCCCCC[C@@H](O)C1=C[C@@H](OC(C)C)O[C@H](COC(=O)c2ccc([N+](=O)[O-])cc2)[C@H]1O`, the minimum inhibitory concentration (MIC) in data set [1] was found to be 25 µg/mL (≈ 50.6 µM).

The molecule `CC(C)O[C@@H]1C=C([C@H](O)c2cccc([N+](=O)[O-])c2)C(=O)[C@@H](COC(=O)C(C)(C)C)O1` displayed a minimum inhibitory concentration (MIC) in data set [1] of 50 µg/mL (≈ 119 µM).

On to `CCC[C@@H](O)C1=C[C@@H](OC(C)C)O[C@H](COC(=O)c2ccc([N+](=O)[O-])cc2)C1=O`, for which, in data set [1], the minimal inhibitory concentration (MIC) worked out at 25 µg/mL (≈ 61.4 µM).

In the case of `CC(C)O[C@@H]1C=C([C@H](O)c2ccc(F)cc2)C(=O)[C@@H](COC(=O)C(C)(C)C)O1`, in data set [6], the outcome was inactive.

In the case of `CC(C)O[C@@H]1C=C([C@H](O)c2ccc(C#N)cc2)[C@H](O)[C@@H](COC(=O)C(C)(C)C)O1`, the outcome in data set [6] was inactive.

`CC(C)O[C@@H]1C=C([C@H](O)c2ccc(C(F)(F)F)cc2)C(=O)[C@@H](COC(=O)C(C)(C)C)O1` displayed an MIC in data set [1] of 50 µg/mL (≈ 112 µM).

In turn, `CC(C)O[C@@H]1C=C([C@H](O)c2ccc(C(F)(F)F)cc2)[C@H](O)[C@@H](COC(=O)c2ccc([N+](=O)[O-])cc2)O1` came in with an MIC in data set [1] of 25 µg/mL (≈ 48.9 µM). Against the preceding molecule, the MIC is about 2-fold lower.

The molecule `CC(C)O[C@@H]1C=C([C@H](O)c2ccc(C(F)(F)F)cc2)[C@H](O)[C@@H](COC(=O)C(C)(C)C)O1` returned an MIC in data set [1] of 25 µg/mL (≈ 56 µM).

In the case of `CCCCCCCCC[C@@H](O)C1=C[C@@H](OC(C)C)O[C@H](COC(=O)c2ccc([N+](=O)[O-])cc2)C1=O`, in data set [1], the lowest concentration to inhibit growth (MIC) was 25 µg/mL (≈ 50.9 µM).

Molecule `CC(=O)OC[C@H]1O[C@H](OC(C)C)C=C([C@H](O)c2ccc([N+](=O)[O-])cc2)C1=O` had an MIC in data set [1] of 1.56 µg/mL (≈ 4.11 µM). Besides, the Activity entry with J774.A1 [2] was “Non-toxic”; with J774.A1 [3], “Non-toxic”; in the data set with Vero [4], “Toxic”; with J774.A1 [5] it was “Non-toxic”.

`CC(C)O[C@@H]1C=C([C@H](O)c2ccc([N+](=O)[O-])cc2)[C@H](O)[C@@H](COC(=O)c2ccc([N+](=O)[O-])cc2)O1` had an MIC in data set [1] of 25 µg/mL (≈ 51.2 µM).

On to `CCCCCCCCC[C@@H](O)C1=C[C@@H](OC(C)C)O[C@H](COC(=O)C(C)(C)C)C1=O`, for which the MIC in data set [1] turned out to be 6.25 µg/mL (≈ 14.7 µM). Moreover, the Activity entry with J774.A1 [2] was “Non-toxic”; in the data set on J774.A1 [3], “Non-toxic”; in the data set with Vero [4] it was “Toxic”; in the data set with J774.A1 [5], “Non-toxic”.

As for `CC(C)O[C@@H]1C=C([C@H](O)c2ccc(F)cc2)[C@H](O)[C@@H](COC(=O)C(C)(C)C)O1`, the minimal inhibitory concentration (MIC) in data set [1] came to 25 µg/mL (≈ 63.1 µM).

`CC(C)O[C@@H]1C=C([C@H](O)c2ccc(C#N)cc2)C(=O)[C@@H](COC(=O)c2ccc([N+](=O)[O-])cc2)O1`: the lowest concentration to inhibit growth in data set [1] (MIC) was 25 µg/mL (≈ 53.6 µM).

Regarding `CC(C)O[C@@H]1C=C([C@H](O)c2ccc([N+](=O)[O-])cc2)[C@H](O)[C@@H](COC(=O)C(C)(C)C)O1`, in data set [6], the result was inactive.

Turning to `CC(=O)OC[C@H]1O[C@H](OC(C)C)C=C([C@H](O)c2ccc([N+](=O)[O-])cc2)[C@@H]1O`, in data set [1], the MIC stood at 25 µg/mL (≈ 65.6 µM).

With `CC(C)O[C@@H]1C=C([C@H](O)c2ccc(C#N)cc2)C(=O)[C@@H](COC(=O)C(C)(C)C)O1`, in data set [1], the lowest concentration to inhibit growth (MIC) was 3.12 µg/mL (≈ 7.77 µM). For the same molecule, the Activity entry in the data set with J774.A1 [2], in the data set with J774.A1 [3], with Vero [7] and with J774.A1 [5] was “Non-toxic” in each case.

As for `CC(C)O[C@@H]1C=C([C@H](O)c2ccc([N+](=O)[O-])cc2)C(=O)[C@@H](COC(=O)C(C)(C)C)O1`, the MIC in data set [1] was determined as 50 µg/mL (≈ 119 µM).

Take `CC(C)O[C@@H]1C=C([C@H](O)c2ccccc2[N+](=O)[O-])C(=O)[C@@H](COC(=O)C(C)(C)C)O1`: the MIC in data set [1] is 50 µg/mL (≈ 119 µM).
